Columns and labels:
Assay type in all cases: functional
Sitophilus zeamais [1] = assay: Insecticidal activity against Sitophilus zeamais assessed as mortality at 50 ug applied on thoracic tergite at 25 +/- 0.5 degC and 75 +/- 5 % RH without food for 12 hr
Outline: (§1)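 Topical contact assay. Dose was expressed per mg of insect body weight: 5 μg/mg for P. americana, 10 µg/mg for A. monuste orseis, and 50 μg/mg for A. obtectus and S. zeamais. The acetone control received solvent only. Insects were held in Petri dishes in an incubator with a 12 h photoperiod. Dead and motionless insects were both counted as dead. Mean percent mortality was compared by Tukey test at the 0.05 level.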

Ascia monuste [2] = assay: Insecticidal activity against Ascia monuste orseis assessed as mortality at 10 ug applied on thoracic tergite at 25 +/- 0.5 degC and 75 +/- 5 % RH with food for 12 hr; outline: as §1
Acanthoscelides obtectus [3] = assay: Insecticidal activity against Acanthoscelides obtectus assessed as mortality at 50 ug applied on thoracic tergite at 25 +/- 0.5 degC and 75 +/- 5 % RH without food for 12 hr; outline: as §1
Ascia monuste [4] = assay: Insecticidal activity against Ascia monuste orseis assessed as mortality at 10 ug applied on thoracic tergite at 25 +/- 0.5 degC and 75 +/- 5 % RH with food for 24 hr; outline: as §1
Sitophilus zeamais [5] = assay: Insecticidal activity against Sitophilus zeamais assessed as mortality at 50 ug applied on thoracic tergite at 25 +/- 0.5 degC and 75 +/- 5 % RH without food for 24 hr; outline: as §1
Acanthoscelides obtectus [6] = assay: Insecticidal activity against Acanthoscelides obtectus assessed as mortality at 50 ug applied on thoracic tergite at 25 +/- 0.5 degC and 75 +/- 5 % RH without food for 24 hr; outline: as §1
Periplaneta americana [7] = assay: Insecticidal activity against second-instar nymph Periplaneta americana (American cockroach) assessed as mortality at 5 ug applied on thoracic tergite at 25 +/- 0.5 degC and 75 +/- 5 % RH with food for 12 hr; outline: as §1
Periplaneta americana [8] = assay: Insecticidal activity against second-instar nymph Periplaneta americana (American cockroach) assessed as mortality at 5 ug applied on thoracic tergite at 25 +/- 0.5 degC and 75 +/- 5 % RH with food for 24 hr; outline: as §1

SMILES	mortality (Sitophilus zeamais [1]) [%]	mortality (Ascia monuste [2]) [%]	mortality (Acanthoscelides obtectus [3]) [%]	mortality (Ascia monuste [4]) [%]	mortality (Sitophilus zeamais [5]) [%]	mortality (Acanthoscelides obtectus [6]) [%]	mortality (Periplaneta americana [7]) [%]	mortality (Periplaneta americana [8]) [%]
CCOc1ccc(C=C[C@H]2[C@H](C(=O)OC)C2(C)C)cc1	97.5	75	97.5	92.5	100	97.5	75	–
COC(=O)[C@H]1[C@H](C=Cc2c(F)c(F)c(F)c(F)c2F)C1(C)C	97.5	100	100	100	100	100	100	100
COC(=O)[C@H]1[C@H](C=Cc2cccc(OC)c2)C1(C)C	92.5	75	82.5	95	97.5	92.5	92	–
COC(=O)[C@H]1[C@H](C=Cc2ccccc2OC)C1(C)C	95	62.5	87.5	95	95	95	100	100
COC(=O)[C@@H]1[C@@H](C=O)C1(C)C	42.5	50	90	67.5	45	97.5	67	71
COC(=O)[C@H]1[C@H](C=O)C1(C)C	45	27.5	100	47.5	47.5	100	79.33	96
CC1(C)C2COC(=O)C21 (stereo not given)	85	100	100	100	90	100	100	100
COC(=O)[C@H]1[C@H](C=Cc2ccccc2Cl)C1(C)C (mixture of isomers)	82.5	100	97.5	100	90	97.5	67	67
CC1(C)C(C=C(Cl)Cl)C1C(=O)OCc1cccc(Oc2ccccc2)c1 (stereo not given) [PERMETHRIN]	85.5	100	100	100	90	100	87.5	97.5

Reference: ChEMBL document CHEMBL3044705, “Synthesis and insecticidal activity of an oxabicyclolactone and novel pyrethroids” (2012)
